Results from different studies.
Compare with care: the assays were run in different laboratories.
CYP2D6: Cytochrome P450 2D6 (CYP2D6, Homo sapiens, UniProt P10635)

| Structure (SMILES) | target or system | assay | system | setting | measurement | result |
| --- | --- | --- | --- | --- | --- | --- |
| Cc1ncc(C)n2nc(/C=C/c3nc(N4CCCC4)cc(N4CCOCC4)n3)nc12 | – | – | male beagle dog, plasma | oral, 0.3 mg/kg | half-life | 3.7 h |
| COC(=O)C1CCN(C(=O)c2ccc(NCc3cnc4nc(N)nc(N)c4n3)cc2)CC1 | CYP2D6 | enzyme activity, inhibitor, luciferase | – | 10 µM | inhibition | -27.7% |
| CCC[C@@](N)(CO)CCc1ccc(OCCCCCC(C)C)cc1 | CYP2D6 | enzyme activity, inhibitor | – | – | IC50 | 32 µM |
| C=C[C@H]1C[N@@]2CC[C@H]1C[C@@H]2[C@@H](O)c1ccnc2ccc(OC)cc12 | CYP2D6 | enzyme activity, inhibitor | human, liver microsomes | 10 µM | inhibition | 87% |
| O=C[C@H](C[C@@H]1CCNC1=O)NC(=O)[C@H](CC1CCCCC1)NC(=O)c1cc2ccccc2[nH]1 | – | – | dog, plasma | intravenous, 8 mg/kg | AUC | 14.5 µg·h/mL |
| N=c1c2c(-c3ccccc3)c(-c3ccccc3)n(Cc3ccccc3)c2ncn1[C@H]1CC[C@H](O)CC1 | – | – | male beagle dog, plasma | intravenous, 0.5 mg/kg, single dose | Vd | 15.9 L/kg |
| CN[C@@H](C)C(=O)N[C@H]1CN(C(=O)CC(C)C)CC[C@H]2CC[C@@H](C(=O)NC(c3ccccc3)c3ccccc3)N2C1=O | – | – | beagle dog, plasma | oral, 10 mg/kg | half-life | 27 h |
| COC(=O)C1CCN(C(=O)c2ccc(N(C)Cc3cnc4nc(N)nc(N)c4n3)cc2)CC1 | CYP2D6 | enzyme activity, inhibitor, luciferase | – | 10 µM | inhibition | -32.7% |
